In the library only some 2% were active in any assay of this set; here they are far more common.
MBD2 DNA inh – MBD2-methylated oligo binding inhibition | TR-FRET, MBD2 binding to methylated oligonucleotide | 0.31% of 370,000 active | AID 686964 | inhibition, % at 4.4 µM; in the data active = inhibition above about 13%
UHRF1 MBD2 ctr – UHRF1 methyl-DNA binding inhibition | Q96T88 | UHRF1 binding to methylated oligo, TR-FRET | inhibition, % at 4.4 µM | 0.75% of 370,000 active | AID 687016; in the data active = inhibition above about 21%;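 note: UHRF1 SRA domain binding a hemimethylated CpG hairpin DNA probe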
ARFGAP1 inhibitor – rat ARFGAP1 inhibition; Q62848; Arfgap1-stimulated ARF1 GTP hydrolysis, GDP FP detection; inhibition, % at 16.5 µM; 0.26% of 360,000 active; AID 651572;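 active = inhibition above a per-plate limit, mean inhibition of low control wells plus 3 SD, cut at about 25% in these data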
Target sequence (Q62848 1-136 limits assumed): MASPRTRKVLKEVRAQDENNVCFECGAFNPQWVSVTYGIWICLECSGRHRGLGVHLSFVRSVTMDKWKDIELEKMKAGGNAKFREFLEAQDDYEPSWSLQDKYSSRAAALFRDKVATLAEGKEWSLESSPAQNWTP
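Material: rat Arfgap1 catalytic domain, aa 1-136; also added: human ARF1(Δ1-17)-GTP substrate; compound dosing: one concentration, 16.5 µM, DMSO 1.26%; incubation: GTP hydrolysis reaction 2 h at 25 °C; measured by: Tracer-displacement fluorescence polarization with EDTA stop, 620/688 nm; evaluation: % inhibition from polarization; repeats: one replicate per compound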
ASAP1 GAP inh – inhibitors of human ASAP1 ArfGAP activity; ASAP1-stimulated ARF1 GTP hydrolysis, GDP FP detection; inhibition, % at 16.5 µM; 0.19% of 360,000 active; AID 624377; in the data active = inhibition above about 25%
TCR-CD3 inh – blocks the human TCR-CD3 interaction; TAMRA-labeled TCR probe fluorescence, biochemical; inhibition, % at 9.4 µM; 0.37% of 360,000 active; AID 651800; in the data active = inhibition above about 19%;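 note: recombinant mutant TCR 2C K166C tagged with TAMRA read by polarization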
LEDGF integ inh – blocks HIV-1 LEDGF/p75-dependent DNA integration. TR-FRET IN-LEDGF/p75 DNA integration, Eu/Cy5. inhibition, % at 3.7 µM. 0.64% of 370,000 active. AID 743269;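 active = inhibition above the screen-wide mean plus 3 SD, cut at about 13% in these data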;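 note: signal is the Cy5 over europium emission ratio at 671 and 618 nm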
ARFGAP1 inh conf – rat ARFGAP1 inhibition, confirmed; shares compounds with ARFGAP1 inhibitor; ARFGAP1-stimulated ARF1 GTP hydrolysis, GDP tracer FP; inhibition, % at 16.5 µM; 30% of 890 active;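 active = average inhibition over triplicates above the hit cutoff set in the earlier primary screen, cut at about 25% in these data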
Target sequence (Q62848 whole entry, looked up): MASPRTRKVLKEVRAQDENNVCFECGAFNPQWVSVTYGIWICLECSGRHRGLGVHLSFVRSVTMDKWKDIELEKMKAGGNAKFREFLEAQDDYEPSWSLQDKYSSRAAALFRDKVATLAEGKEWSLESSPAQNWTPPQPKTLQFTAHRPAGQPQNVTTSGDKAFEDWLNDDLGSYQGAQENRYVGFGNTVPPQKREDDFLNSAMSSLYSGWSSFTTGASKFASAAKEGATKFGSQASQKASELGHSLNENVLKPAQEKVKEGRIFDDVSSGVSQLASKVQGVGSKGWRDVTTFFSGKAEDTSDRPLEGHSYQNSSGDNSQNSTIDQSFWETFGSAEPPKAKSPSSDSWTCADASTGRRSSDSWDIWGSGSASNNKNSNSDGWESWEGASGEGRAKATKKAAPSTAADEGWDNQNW
Of the large screens only hits and unclear results are named; the others gave an inactive call (follow-up assays come after a bar, where shown).

CC(=O)c1cccc(NC(=O)c2cccc3c(-c4cnn(C)c4)coc23)c1	ARFGAP1 inhibitor 28 | ARFGAP1 inh conf 25
CC(C)C1Cc2c(sc(NC(=S)NC(=O)c3ccccc3)c2C#N)CO1 (configuration not stated)	none
S=C(NCc1cccnc1)Nc1cc(Cl)cc(Cl)c1	ARFGAP1 inhibitor 25 | ARFGAP1 inh conf inactive
O=C(Nc1ccc(Oc2cccc3ccccc23)cc1)c1ccco1	ARFGAP1 inhibitor 28 | ARFGAP1 inh conf inactive
COc1ccc(OC)c(/C=C2\Oc3cc(OCC(=O)N4CCC(C(=O)O)CC4)ccc3C2=O)c1	ARFGAP1 inhibitor 42 | ARFGAP1 inh conf 48
O=c1[nH][nH]c2c1C(c1ccc(F)cc1)OC(CCc1ccccc1)C2 (configuration not stated)	none
CCC(C)C(=O)Nc1nc(C)c(-c2csc(Nc3cc(Cl)ccc3OC)n2)s1 (configuration not stated)	ARFGAP1 inhibitor 31 | ARFGAP1 inh conf inactive
CCCCn1c(N)c(N(CCOC)C(=O)c2ccc(Br)o2)c(=O)[nH]c1=O	none
Cc1[nH]n(-c2ccccc2)c(=O)c1-c1ccccc1	none
COc1ccc(/C=N/N2C(C)CCCC2C)cc1O (configuration not stated)	none
COC(=O)c1sc(S(=O)(=O)N2CCCCC2)c(C(=O)OC)c1C	none
O=C1CSc2ccc(C(=O)Nc3cccc(S(=O)(=O)Nc4ccc(Br)cc4)c3)cc2N1	ARFGAP1 inhibitor 33 | ARFGAP1 inh conf 25
Cc1cc(C)c(S(=O)(=O)N(CC(=O)NCc2cccnc2)C2CCCCC2)c(C)c1	ARFGAP1 inhibitor 30 | ARFGAP1 inh conf inactive
Cn1c(SC/C=C/c2ccccc2)nnc1-c1cccnc1	none (no result: ARFGAP1 inhibitor, ASAP1 GAP inh, TCR-CD3 inh)
CC1CCN(C(=O)CCC(=O)N2CC(C)Oc3ccccc32)CC1 (configuration not stated)	none
CN1CCN(c2ccc(Cl)cc2NC(=O)/C=C/c2ccc(F)cc2)CC1	ARFGAP1 inhibitor 25 | ARFGAP1 inh conf inactive
OC(c1cccc(Cl)c1)c1nc(-c2csc3ccccc23)cs1 (configuration not stated)	ARFGAP1 inhibitor 25 | ARFGAP1 inh conf inactive
COc1ccccc1C(=O)NC1CCCCN(Cc2cccc(Cl)c2)C1=O (configuration not stated)	none (no result: ARFGAP1 inhibitor, ASAP1 GAP inh, TCR-CD3 inh)
COc1ccc(C(=O)Nc2ccc(S(=O)(=O)N3CCCCC3)cc2)cc1	none
NS(=O)(=O)c1ccc(Nc2ccc3cc(S(=O)(=O)N4CCCCC4)ccc3n2)cc1	ARFGAP1 inhibitor 47 | ARFGAP1 inh conf 52
COc1cc(Cl)ccc1OC1(C)CCN(Cc2cccc(OC)c2OC)C1 (configuration not stated)	none
O=C(c1cc(C2CC2)on1)N(C1CCCCC1)C1CCOCC1	none (no result: ARFGAP1 inhibitor, ASAP1 GAP inh, TCR-CD3 inh)
CCSc1nnc(Cc2cc(=O)[nH]c(=O)[nH]2)n1-c1ccc(Cl)cc1	ARFGAP1 inhibitor 30 | ARFGAP1 inh conf inactive
COc1ccc(OC)c(-c2nnc3n2N=C(c2ccc(OC)c(OC4CCOC4)c2)CS3)c1 (configuration not stated)	ARFGAP1 inhibitor 26 | ARFGAP1 inh conf inactive
CCCOc1ccc(C(=O)Nc2ccc(S(=O)(=O)N3C[C@@H]4C[C@@H](C3)c3cccc(=O)n3C4)cc2)cc1	ARFGAP1 inhibitor 25 | ARFGAP1 inh conf inactive
CC1(C)CC(CCNC(=O)CCl)(c2ccccc2)CCO1 (configuration not stated)	none
Cc1[nH]c2c(C)cccc2c1CCNC(=O)c1ccc2c(c1[N+](=O)[O-])C(=O)c1ccccc1C2=O	ARFGAP1 inhibitor 26 | ARFGAP1 inh conf inactive
COCCNC(=O)C1(C)CCCN(CCSc2ccccc2)C1 (configuration not stated)	none
CC1=NN(c2ccc(Cl)c(C(=O)O)c2)C(=O)C1	none
Cc1ccc2nc(-c3ccc(SCC(=O)Nc4nnc(C)s4)nc3)[nH]c2c1	none
O=C(O)CCCCCNC(=O)/C=C/c1ccco1	none
c1ccc(Cn2ccc3ccc(-c4ccc5ccn(Cc6cccc(-c7cccs7)c6)c5c4)cc32)cc1	none (no result: ARFGAP1 inhibitor, ASAP1 GAP inh, TCR-CD3 inh)
CC(C)Oc1ccc(S(=O)(=O)N2CCCCCC2)c2ccccc12	none (no result: ARFGAP1 inhibitor, ASAP1 GAP inh, TCR-CD3 inh)
COc1ccc(C2C(O)C(c3c[nH]c4ccccc34)=NN2C(=O)CCl)cc1 (configuration not stated)	ARFGAP1 inhibitor 26 | ARFGAP1 inh conf inactive
COc1ccc(CCn2c(SCC(=O)Nc3cc(C)on3)nc3ccsc3c2=O)cc1OC	ARFGAP1 inhibitor 37 | ARFGAP1 inh conf 35
C[C@H]1c2cccc(O)c2C(=O)C2C(=O)C3(O)C(=O)C(C(N)=O)C(=O)[C@@H](N(C)C)[C@@H]3[C@@H](O)[C@@H]21 (some centres not stated)	none
COC(=O)C1CN(Cc2ccccc2)CCS(=O)(=O)N1Cc1ccc(C)cc1 (configuration not stated)	none (no result: ARFGAP1 inhibitor, ASAP1 GAP inh, TCR-CD3 inh)
CCOc1ccc(-n2c(SCc3ccc([N+](=O)[O-])cc3)nnc2-c2ccccc2)cc1	ARFGAP1 inhibitor 33 | ARFGAP1 inh conf inactive
S=C(NCc1ccncc1)Nc1cc(Cl)cc(Cl)c1	ARFGAP1 inhibitor 25 | ARFGAP1 inh conf inactive
O=C(CSc1nnc(SCc2cccc3ccccc23)s1)N/N=C/c1c[nH]c2ccccc12	ARFGAP1 inhibitor 32 | ARFGAP1 inh conf inactive
Cc1ccc(-c2cc(-c3ccccc3[N+](=O)[O-])[nH]n2)c(O)c1	ARFGAP1 inhibitor 41 | ARFGAP1 inh conf inactive
CC(OC(=O)c1cc2c(s1)CCCCC2)C(=O)NC(N)=O (configuration not stated)	ARFGAP1 inhibitor 28 | ARFGAP1 inh conf inactive
Nc1ccccc1C(=O)NCCN1CCNC1=O	none
CCCNC(=O)c1cc(C2CCCCN2C(=O)c2ccc(OC)cc2)on1 (configuration not stated)	none
Cc1ccc(NC(=O)c2ccc(S(=O)(=O)NCc3ccco3)cc2)nc1	none
Cc1ccc(Nc2nc(CSc3nnnn3-c3ccccc3)cs2)cc1	ARFGAP1 inhibitor 29 | ARFGAP1 inh conf inactive
NS(=O)(=O)c1ccc(S(=O)(=O)N2CCCC2)cc1	none
COc1ccc(NC(=O)c2cccc3c(-c4cnn(C)c4)coc23)cc1	ARFGAP1 inhibitor 30 | ARFGAP1 inh conf 30
COCCNC(=O)c1cc(-c2cccc(OC)c2)on1	none
O=C1CC(N2CCC(c3nc4ccccc4s3)CC2)C(=O)N1Cc1ccccc1 (configuration not stated)	ARFGAP1 inhibitor 37 | ARFGAP1 inh conf inactive
COc1ccc(-c2nc3cc(NC(=O)Cc4ccc(OC)c(OC)c4)ccc3o2)cc1	ARFGAP1 inhibitor 25 | ARFGAP1 inh conf inactive
CCc1cc(C(=O)NNC(=O)CCl)sc1C	ARFGAP1 inhibitor 25 | ARFGAP1 inh conf inactive

Screening results as filed in PubChem.
